Experimental data pooled from the literature.
Compare with care: the assays were run in different laboratories.
Target: Tyrosine-protein kinase Mer (MERTK, Homo sapiens, UniProt Q12866)
Residues used in one study (Q12866 21-999): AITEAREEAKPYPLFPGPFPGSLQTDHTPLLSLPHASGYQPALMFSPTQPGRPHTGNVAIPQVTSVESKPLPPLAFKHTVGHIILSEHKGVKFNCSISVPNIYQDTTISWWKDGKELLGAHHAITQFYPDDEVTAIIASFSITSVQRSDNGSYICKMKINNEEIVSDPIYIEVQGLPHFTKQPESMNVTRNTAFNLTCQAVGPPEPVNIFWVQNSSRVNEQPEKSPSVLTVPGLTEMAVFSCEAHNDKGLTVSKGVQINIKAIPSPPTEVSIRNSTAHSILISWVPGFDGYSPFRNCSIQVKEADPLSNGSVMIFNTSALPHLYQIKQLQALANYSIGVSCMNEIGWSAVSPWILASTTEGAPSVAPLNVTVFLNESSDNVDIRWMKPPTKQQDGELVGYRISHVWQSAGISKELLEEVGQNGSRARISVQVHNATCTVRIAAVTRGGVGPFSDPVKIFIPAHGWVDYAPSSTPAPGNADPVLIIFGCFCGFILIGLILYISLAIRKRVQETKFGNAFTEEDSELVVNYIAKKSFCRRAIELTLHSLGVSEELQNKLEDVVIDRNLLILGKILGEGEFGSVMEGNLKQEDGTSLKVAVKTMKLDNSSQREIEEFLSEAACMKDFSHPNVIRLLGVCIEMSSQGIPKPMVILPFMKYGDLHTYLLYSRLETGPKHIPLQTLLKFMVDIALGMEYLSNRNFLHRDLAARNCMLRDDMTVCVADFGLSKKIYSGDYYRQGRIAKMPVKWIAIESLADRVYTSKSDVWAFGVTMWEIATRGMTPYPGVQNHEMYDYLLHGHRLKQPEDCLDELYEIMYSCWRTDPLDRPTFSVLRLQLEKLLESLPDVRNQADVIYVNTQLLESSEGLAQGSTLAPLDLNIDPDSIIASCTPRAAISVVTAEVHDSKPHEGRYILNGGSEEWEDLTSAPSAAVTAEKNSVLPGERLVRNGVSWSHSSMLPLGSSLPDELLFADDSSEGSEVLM

SMILES	observed	technique	concentration	remaining binding [%]
N[C@H]1CCN(c2nccc(-c3cnn4ncccc34)n2)C1	binding	–	1 µM	100
CCCOc1ccc([C@@H]2[C@@H](C(=O)O)[C@H](c3ccc4c(c3)OCO4)CN2CC(=O)Nc2c(CC)cccc2CC)cc1	cell-free assay	competition with immobilised ligand	1 µM	97
O=C(c1ccc(Nc2ncc(Cl)c(-c3ccc(Cl)s3)n2)cc1)N1CCC(N2CCCC2)CC1	binding	competition with immobilised ligand	1 µM	4.3
FC(F)(F)Oc1cccc(-c2cnc3ccc(-c4ccncc4)nn23)c1	cell-free assay	competition with immobilised ligand	5 µM	100
CN(C)c1ncnc(-c2ccc3nc(Nc4cc(CN5CCN(C(=O)CC(F)(F)F)CC5)ccn4)[nH]c3c2)c1Cl	cell-free assay	competition with immobilised ligand	1 µM	87
O=C(c1ccc(Nc2nccc(-c3cc4ccccc4s3)n2)cc1)N1CCC(N2CCCC2)CC1	binding	competition with immobilised ligand	1 µM	42
CCC(=O)N[C@H]1CC[C@@H](C(=O)N(C)c2ccc(-c3nc4ccccc4o3)cc2)C1	cell-free assay	competition with immobilised ligand	1 µM	100
CC1CCCN1c1nccc(-c2cnn3ncccc23)n1 (stereo not drawn)	binding	–	1 µM	98
COc1cnc(Nc2cccc(S(N)(=O)=O)c2)nc1N1CCN(c2ccccc2)C(=O)C1	binding	competition with immobilised ligand	1 µM	94
CN(C)c1nccc(-c2cnc3ncccn23)n1	binding	–	1 µM	82
COc1cnc(Nc2cccc(S(N)(=O)=O)c2)nc1N1CCN(c2ccccc2)CC1	binding	competition with immobilised ligand	1 µM	65
Cc1cnc(Nc2ccc(C(=O)N3CCC(N4CCCC4)CC3)cc2)nc1-c1cc2ccccc2s1	binding	competition with immobilised ligand	1 µM	0.7
C[C@@H]1CCN(c2nccc(-c3cnn4ncccc34)n2)C1	binding	–	1 µM	100
C[C@@H](c1ccc(-n2cnc3c(N)ncnc32)cc1)N1CCc2nn(C)c(Cc3ccccc3)c2C1=O	binding	competition with immobilised ligand	0.1 µM	100
FC(F)(F)c1ccc2c(c1)nc(-c1cccnc1)n2C1CC1	cell-free assay	competition with immobilised ligand	1 µM	79
F[C@@H]1CCN(c2nccc(-c3cnn4ncccc34)n2)C1	binding	–	1 µM	100
O=S(=O)(NC1CCC(c2cc(F)ccc2F)(S(=O)(=O)c2ccc(Cl)cc2)CC1)C(F)(F)F (stereo not drawn)	cell-free assay	competition with immobilised ligand	1 µM	99
O=C(Nc1c[nH]nc1C(=O)NC1CCNCC1)c1cc(F)cc(F)c1	binding	competition with immobilised ligand	1 µM	100
COc1ncc2cc3ccccc3nc2c1C#N	cell-free assay	competition with immobilised ligand	5 µM	100
c1cnn2ncc(-c3ccnc(N4CCC45COC5)n3)c2c1	binding	–	1 µM	87
CC(=O)N1CCC(c2ccc(C(=O)NC(=N)N)cc2C(F)(F)F)CC1	cell-free assay	competition with immobilised ligand	1 µM	81
